Source: publication PMC4335298 (Genes & Development, 2015)
Each block holds one molecule with its values, some of them ahead of it.

Tests used:
[1] = molecular target: hTLX (construct of the size exclusion chromatography not stated) (human) (UniProt Q9Y466); experiment: SEC
[2] = Size exclusion chromatography of hTLX
[3] = system: SHP full-length (NP_035980); experiment: Coimmunoprecipitation with SHP; format: binding, mouse; settings: Co-IP, Flag/HA fusions, Western blot
[4] = system: Gal4 transcriptional activity; experiment: Gal4 reporter repression assay with Gal4-fused receptor LBDs; format: cell-based; settings: Gal4-fused receptor LBD, cell reporter assay, AD293 cells
Outline: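 AD293 cells were cotransfected with Gal4-DBD fusions of the hTLX LBD (residues 182–385; H12 deletion residues 182–371) or the dTLX LBD (residues 229–472), wild type or mutant, plus a luciferase reporter. Repression fold is RLU with Gal4 alone relative to RLU with the Gal4-receptor fusion. Expression was checked by anti-Gal4 Western blot. Values are SD, n = 3, with at least two repeats, and groups were compared by two-tailed Student's t-test.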

Molecule: hTLX (construct of the size exclusion chromatography not stated) (from UniProt Q9Y466-1 1-385) (natural protein)
stoichiometry N [1]: 2

Molecule: hTLX: human TLX (NP_003260)
Oligomeric state in solution [2]: formed a dimer in solution

B1: Atrophin-2: Atrophin-2 (NP_001036046, residues 1087–1566) (protein)
chain: AAKASSSAHEGRLSDPQLSGPGHMRPSFEPPPTTIAAVPPYIGPDTPALRTLSEYARPHVMSPTNRNHPFYMPLNPTDPLLAYHMPGLYNVDPTIRERELREREIREREIRERELRERMKPGFEVKPPELDPLHPATN
modifications: left off: Gal4 DNA-binding domain, end not stated, kept
Interaction with SHP [3]: able to interact

Repressor activity (in words) [4]: compromised its repressor activity
B2: COUP-TF2∆H12: human COUP-TF2 residues 76–258, helix H12 deleted (protein, UniProt P24468 76-258, looked up, fragment)
chain: HIECVVCGDKSSGKHYGQFTCEGCKSFFKRSVRRNLSYTCRANRNCPIDQHHRNQCQYCRLKKCLKVGMRREAVQRGRMPPTQPTHGQFALTNGDPLNCHSYLSGYISLLLRAEPYPTSRFGSQCMQPNNIMGIENICELAARMLFSAVEWARNIPFFPDLQITDQVALLRLTWSELFVLNAA
modifications: ligand-binding domain, H12 deleted
